Data set [1] deals with Calu-6. The experiment in a line: (§1) Inhibition of human His-tagged Frataxin/GST-tagged mono ubiquitin interaction expressed in human Calu6 cells after 3 days by GST pull down-based Western blot analysis. In kind it is cell-based. A digest of the protocol: (§2)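 Calu-6 cells transfected with His-frataxin or His-K147R. From 24 h post-transfection, cells received 10 µM MG132 for 18 h, or compound for 3 days with MG132 added for the last 18 h. Lysate (500 µg) pulled down with 5 µg GST-monoUb or GST on GSH-sepharose, 4 h at 4 °C, pH 7.5 buffer. Eluates blotted with anti-His and quantified by densitometry as % of control. IC50 obtained by four-parameter logistic fit; at least three independent experiments.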
(A western blot detects proteins with antibodies after separation by electrophoresis.)

The nature of data set [2]: as §1. The following applies: calu-6. Format: cell-based. A digest of the protocol: as §2
In data set [3] the test system is Calu-6. The data set can be described thus: Inhibition of His-tagged Frataxin (unknown origin)/Ubiquitin interaction expressed in human Calu6 cells assessed as increase in frataxin (1-210) precursor level at 10 uM after 18 hrs by Western blotting analysis. In kind it is cell-based. A digest of the protocol: (§3)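 Calu-6 cells (DMEM with glutamax, 10% FBS) transiently transfected with His-frataxin. From 24 h post-transfection, treated with 10 µM proteasome inhibitor for 18 h or 50 µM compound for 3 days. Extracts (50 µg) resolved on 15% SDS gels and immunoblotted with anti-frataxin using ECL detection. Band levels quantified by PhosphorImager and normalized to tubulin. Three independent experiments.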

Data set [4] deals with Calu-6. The experiment in a line: Inhibition of His-tagged Frataxin (unknown origin)/HA-tagged Ubiquitin interaction expressed in human Calu6 cells assessed as accumulation of monoUB-tagged frataxin (1-210) precursor at 10 uM after 18 hrs by immunoprecipitation assay. In kind it is cell-based. The method in brief:
(§4)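 Calu-6 cells cotransfected with His-frataxin and HA-Ub, then treated with 10 µM MG132 for 18 h starting 24 h after transfection. Frataxin immunoprecipitated from 1.5 mg extract using anti-frataxin on protein A/G beads (4 °C, 12 h). Precipitates run on 12% SDS-PAGE and blotted with anti-Ub. Three independent experiments.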

The test system of data set [5] is Calu-6. The data set can be described thus: Inhibition of His6-tagged Frataxin (unknown origin)/HA-tagged Ubiquitin interaction expressed in human Calu6 cells assessed as accumulation of frataxin at 10 uM after 18 hrs by immunoprecipitation assay. In kind it is cell-based. The method in brief:
as §4

In data set [6] the test system is Calu-6. The experiment in a line: Inhibition of recombinant His-tagged Frataxin (unknown origin)/GST-tagged mono ubiquitin interaction expressed in human Calu6 cells assessed as presence of frataxin signal at 10 uM after 18 hrs by GST pull down-based Western blotting analysis. In kind it is cell-based. The method in brief:
as §2

Data set [7] relates to T1, Frataxin, mitochondrial (Homo sapiens), Q16595 [K147R].
T1 sequence (whole entry): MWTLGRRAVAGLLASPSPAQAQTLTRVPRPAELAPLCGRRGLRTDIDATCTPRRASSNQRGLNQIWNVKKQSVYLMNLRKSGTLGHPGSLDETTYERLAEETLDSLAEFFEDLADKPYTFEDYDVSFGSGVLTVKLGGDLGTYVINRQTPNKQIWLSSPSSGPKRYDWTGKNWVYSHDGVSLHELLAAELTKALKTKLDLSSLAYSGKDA
The data set can be described thus: Inhibition of recombinant GST-tagged mono ubiquitin/His-tagged Frataxin K147R mutant (unknown origin) interaction expressed in human Calu6 cells assessed as presence of frataxin signal at 10 uM after 18 hrs by GST pull down-based Western blotting analysis. Format: cell-based. To be noted: Calu-6. A digest of the protocol:
as §2

In data set [8] the test system is Calu-6. The data set can be described thus: Inhibition of human His-tagged Frataxin/Ubiquitin interaction expressed in human Calu6 cells assessed as increase in mature frataxin (81-210) level at 50 uM after 3 days by Western blotting analysis. In kind it is cell-based. The method in brief:
as §3

Data set [9] concerns the target T2, Frataxin, mitochondrial (Homo sapiens) (UniProt Q16595).
T2 sequence (whole entry): T1 sequence (whole entry) with R147K
The experiment in a line: Binding affinity to recombinant His-tagged frataxin (unknown origin) at 1 uM at 25 degC by UF-LC/MS analysis relative to control. The method in brief:
(§5)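 His-frataxin recombinant protein (E. coli-expressed, Ni-NTA purified), 1 µM, incubated with ligand at 1 µM in 100 mM Tris-HCl pH 7.5, 50 mM KCl, 5 mM MgCl2, DMSO ≤2%, for 60 min at 25 or 37 °C. Unbound ligand removed by ultrafiltration and washing. Bound ligand dissociated in methanol and quantified by LC/MS (ESI positive). Ratio of peak area with active vs heat-denatured (90 °C, 1 h) protein. Duplicate assays, each analyzed twice.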

Data set [10] concerns the target T2, Frataxin, mitochondrial (Homo sapiens). The experiment in a line: Binding affinity to recombinant His-tagged frataxin (unknown origin) at 1 uM at 37 degC by UF-LC/MS analysis relative to control. A digest of the protocol:
as §5

For data set [11], the system named is Calu-6. The data set can be described thus: Cytotoxicity against human Calu6 cells assessed as cell viability up to 100 uM. Format: cell-based.

This note sets out measurements from ChEMBL document CHEMBL2321739, “Discovery of a novel small molecule inhibitor targeting the frataxin/ubiquitin interaction via structure-based virtual screening and bioassays” (J Med Chem, 2013).

Substitutions are numbered along the chain they refer to. Activity calls are given as the source filed them. The rule behind the calls is not given here. Peptide text beside a SMILES is read from it. * marks the point of attachment. Cbz = O=C(OCc1ccccc1)*

Usually IC50 stands for the concentration that gives 50% inhibition.

`COc1cccc(C(c2cc3c(cc2O)OCO3)N2CCOCC2)c1O` (stereo not drawn): the inhibition entry in data set [1] was “Dose-dependent effect”. Moreover, inhibition in [2] was half-maximal at 29 µM (IC50).

As for `COc1ccc(C(c2cc3c(cc2O)OCO3)N2CCCC2)cc1` (stereo not drawn), the inhibition entry in data set [1] is “Dose-dependent effect”. In data set [2], this compound showed an IC50 of 97 µM.

As to `Oc1cc2c(cc1C(c1ccc(Cl)cc1)N1CCOCC1)OCO2` (stereo not drawn), in data set [1], the inhibition result was “Dose-dependent effect”. This compound had an IC50 in [2] of 68 µM.

As to `CC(C)C[C@@H](C=O)NC(=O)[C@H](CC(C)C)NC(=O)[C@H](CC(C)C)NC(=O)OCc1ccccc1` (Cbz-Leu-Leu-Leu-aldehyde), the inhibition entry in data set [3], in data set [4], in data set [5] and in data set [6] was “Active” each time. In [7], the inhibition result was “inactive”.

On to `COc1ccc(C(c2cc3c(cc2O)OCO3)N2CCOCC2)cc1` (stereo not drawn), for which the inhibition entry in data set [1] was “Dose-dependent effect”. This compound also showed an IC50 in [2] of 65 µM.

Consider `COc1cc(OC)c(C(c2cc3c(cc2O)OCO3)N2CCOCC2)c(OC)c1` (stereo not drawn), for which the inhibition result in data set [1] is “Dose-dependent effect”. For the same compound, in data set [2], the IC50 was determined as 53 µM.

On to `COc1ccc(C(c2cc3c(cc2O)OCO3)N2CCOCC2)c(OC)c1` (stereo not drawn), for which the inhibition result in data set [1] was “Dose-dependent effect”. The midpoint of inhibition in data set [2], the IC50, lay at 44 µM.

On to `COc1cccc(C(c2cc3c(cc2O)OCO3)N2CCOCC2)c1OC` (racemic), for which the inhibition result in [8] was “Active”.

On to `CC(C)C[C@H](NC(=O)[C@H](Cc1ccccc1)NC(=O)c1cnccn1)B(O)O`, for which the inhibition entry in data set [3] is “Active”.

As to `COc1cccc(C(c2cc3c(cc2O)OCO3)N2CCOCC2)c1OC` (single isomer, unassigned; (+)) [listing 1 of 2 here], the inhibition result in [8] is “Active”. The fold change (FC) in data set [9] amounted to 3.7; in data set [10] it was 3.32. Also, in [1], the inhibition result was “Dose-dependent effect”.

`CN(C)c1ccc(C(c2cc3c(cc2O)OCO3)N2CCOCC2)cc1` (stereo not drawn): the inhibition entry in data set [1] is “Dose-dependent effect”. Besides, the IC50 in data set [2] was found to be 81 µM.

For the compound `COc1ccc(C(c2cc3c(cc2O)OCO3)N2CCOCC2)cc1OC` (stereo not drawn), the inhibition entry in data set [1] is “Dose-dependent effect”. For the same compound, the IC50 in [2] stood at 20 µM.

As for `Oc1cc2c(cc1C(c1ccc3c(c1)OCO3)N1CCOCC1)OCO2` (stereo not drawn), in [1], the inhibition result is “Dose-dependent effect”. The compound also had an IC50 in data set [2] of 70 µM.

Turning to `Oc1cc2c(cc1C(c1ccc(F)cc1)N1CCOCC1)OCO2` (stereo not drawn), the inhibition entry in data set [1] was “Dose-dependent effect”. Also, the IC50 in [2] is 67 µM.

On to `COc1cccc(C(c2cc3c(cc2O)OCO3)N2CCOCC2)c1OC` (single isomer, unassigned; (-)), for which, in [8], the inhibition result was “inactive”.

For the compound `Oc1ccccc1C(c1cc2c(cc1O)OCO2)N1CCOCC1` (stereo not drawn), the inhibition entry in data set [1] is “Dose-dependent effect”. The same compound had an IC50 in [2] of 80 µM.

Consider `COc1cccc(C(c2cc3c(cc2O)OCO3)N2CCOCC2)c1OC` (single isomer, unassigned; (+)) [listing 2 of 2 here], for which, in data set [11], the Activity result was “Non-toxic”. It took 45 µM to reach half-maximal inhibition in data set [2] (IC50).

Consider `COc1ccc(C(c2cc3c(cc2O)OCO3)N2CCCCC2)cc1` (stereo not drawn), for which the inhibition entry in data set [1] was “Dose-dependent effect”. Besides, the IC50 in [2] came out at 82 µM.
